Experimental data reported in ChEMBL document CHEMBL4715736, “Identification of anticancer agents based on the thieno[2,3-b]pyridine and 1H-pyrazole molecular scaffolds” (2016).

Columns and labels:
Format in all cases: functional
OVCAR-5 = assay: Growth inhibition of human OVCAR-5 cells assessed as cell growth at 0.01 uM incubated for 48 hrs by sulforhodamine B assay relative to control; details: read-out: Activity
NCI-H460 = assay: Growth inhibition of human NCI-H460 cells incubated for 48 hrs by sulforhodamine B assay
Method in brief: (§1)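 NCI60 panel at the NCI Developmental Therapeutics Program. Only compounds active in the 10 µM screen went to dose-response testing. GI50, the concentration giving 50% of maximal inhibition of proliferation, and TGI, the concentration giving total growth inhibition, were derived from the dose-response curves.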

RXF 393 [1] = assay: Growth inhibition of human RXF 393 cells assessed as cell growth at 0.1 uM incubated for 48 hrs by sulforhodamine B assay relative to control; details: read-out: Activity
MCF7 = assay: Growth inhibition of human MCF7 cells assessed as cell growth at 100 uM incubated for 48 hrs by sulforhodamine B assay relative to control; details: read-out: Activity
SF-268 = assay: Growth inhibition of human SF-268 cells assessed as cell growth at 0.1 uM incubated for 48 hrs by sulforhodamine B assay relative to control; details: read-out: Activity
MDA-MB-231 [2] = assay: Growth inhibition of human MDA-MB-231 cells assessed as cell growth at 0.1 uM incubated for 48 hrs by sulforhodamine B assay relative to control; details: read-out: Activity
SK-MEL-5 = assay: Growth inhibition of human SK-MEL-5 cells incubated for 48 hrs by sulforhodamine B assay
Method in brief: (§2)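 NCI DTP 60-line human tumour panel. Dose-response curves were run only for ligands active in the initial 10 µM screen. GI50 (concentration giving 50% of maximal inhibition of proliferation) and TGI (concentration giving total growth inhibition) were derived from these curves.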

OVCAR-4 = assay: Growth inhibition of human OVCAR-4 cells incubated for 48 hrs by sulforhodamine B assay; details: for CC50: read-out: LC50 (the source's name); method in brief: as §2
M14 [3] = assay: Growth inhibition of human M14 cells incubated for 48 hrs by sulforhodamine B assay; method in brief: as §1
CAKI-1 = assay: Growth inhibition of human CAKI-1 cells assessed as cell growth at 100 uM incubated for 48 hrs by sulforhodamine B assay relative to control; details: read-out: Activity
Method in brief: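 NCI Developmental Therapeutics Program NCI60 panel. Compounds that were active in the 10 µM one-dose screen went on to dose–response testing. Growth at each concentration is expressed relative to untreated control (100%). GI50 (concentration giving 50% of maximal inhibition of proliferation) and TGI (concentration giving total growth inhibition) were derived from the curves.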

NCI-H522 = assay: Growth inhibition of human NCI-H522 cells assessed as cell growth at 0.1 uM incubated for 48 hrs by sulforhodamine B assay relative to control; details: read-out: Activity
SR = assay: Growth inhibition of human SR cells assessed as cell growth at 100 uM incubated for 48 hrs by sulforhodamine B assay relative to control; details: read-out: Activity
RPMI-8226 = assay: Growth inhibition of human RPMI-8226 cells assessed as cell growth at 100 uM incubated for 48 hrs by sulforhodamine B assay relative to control; details: read-out: Activity
K562 = assay: Growth inhibition of human K562 cells incubated for 48 hrs by sulforhodamine B assay; method in brief: as §1
NCI-H226 [4] = assay: Growth inhibition of human NCI-H226 cells assessed as cell growth at 1 uM incubated for 48 hrs by sulforhodamine B assay relative to control; details: read-out: Activity
HCT-116 = assay: Growth inhibition of human HCT-116 cells assessed as cell growth at 1 uM incubated for 48 hrs by sulforhodamine B assay relative to control; details: read-out: Activity
ACHN = assay: Growth inhibition of human ACHN cells assessed as cell growth at 1 uM incubated for 48 hrs by sulforhodamine B assay relative to control; details: read-out: Activity
T47D = assay: Growth inhibition of human T47D cells assessed as cell growth at 1 uM incubated for 48 hrs by sulforhodamine B assay relative to control; details: read-out: Activity
SNB-19 = assay: Growth inhibition of human SNB-19 cells assessed as cell growth at 100 uM incubated for 48 hrs by sulforhodamine B assay relative to control; details: read-out: Activity
M14 [5] = assay: Growth inhibition of human M14 cells assessed as cell growth at 0.01 uM incubated for 48 hrs by sulforhodamine B assay relative to control; details: read-out: Activity
NCI/ADR-RES = assay: Growth inhibition of human NCI/ADR-RES cells assessed as cell growth at 0.1 uM incubated for 48 hrs by sulforhodamine B assay relative to control; details: read-out: Activity
RXF 393 [6] = assay: Growth inhibition of human RXF 393 cells assessed as cell growth at 100 uM incubated for 48 hrs by sulforhodamine B assay relative to control; details: read-out: Activity
HCT-15 = assay: Growth inhibition of human HCT-15 cells assessed as cell growth at 100 uM incubated for 48 hrs by sulforhodamine B assay relative to control; details: read-out: Activity
UACC-257 = assay: Growth inhibition of human UACC-257 cells assessed as cell growth at 100 uM incubated for 48 hrs by sulforhodamine B assay relative to control; details: read-out: Activity
MDA-MB-468 = assay: Growth inhibition of human MDA-MB-468 cells assessed as cell growth at 0.1 uM incubated for 48 hrs by sulforhodamine B assay relative to control; details: read-out: Activity
MDA-MB-231 [7] = assay: Growth inhibition of human MDA-MB-231 cells assessed as cell growth at 0.01 uM incubated for 48 hrs by sulforhodamine B assay relative to control; details: read-out: Activity
HOP-62 = assay: Growth inhibition of human HOP-62 cells incubated for 48 hrs by sulforhodamine B assay; method in brief: as §1
MDA-MB-435 = assay: Growth inhibition of human MDA-MB-435 cells incubated for 48 hrs by sulforhodamine B assay; method in brief: as §1
NCI-H226 [8] = assay: Growth inhibition of human NCI-H226 cells assessed as cell growth at 0.1 uM incubated for 48 hrs by sulforhodamine B assay relative to control; details: read-out: Activity

## CCc1ccccc1NC(=O)c1sc2nc3c(cc2c1N)C(=O)CCC3
OVCAR-5
  growth at 0.01 µM: 84%
NCI-H460
  GI50: 345 nM
  LC50: > 100000 nM
  TGI: > 100000 nM
RXF 393 [1]
  growth at 0.1 µM: 66%
MCF7
  growth at 100 µM: 9%
SF-268
  growth at 0.1 µM: 93%
MDA-MB-231 [2]
  growth at 0.1 µM: 90%
SK-MEL-5
  GI50: 282 nM
  LC50: > 100000 nM
  TGI: > 100000 nM
OVCAR-4
  GI50: 31.5 nM
  TGI: > 100000 nM
  CC50: > 100000 nM
M14 [3]
  GI50: 291 nM
  LC50 (concentration killing 50% of cells): > 100000 nM
  TGI: > 100000 nM
CAKI-1
  growth at 100 µM: 35%
NCI-H522
  growth at 0.1 µM: 88%
SR
  growth at 100 µM: 2%
RPMI-8226
  growth at 100 µM: -5%
K562
  GI50: 203 nM
  LC50 (concentration killing 50% of cells): > 100000 nM
  TGI: > 100000 nM
NCI-H226 [4]
  growth at 1 µM: 63%
HCT-116
  growth at 1 µM: 27%
ACHN
  growth at 1 µM: 43%
T47D
  growth at 1 µM: 20%
SNB-19
  growth at 100 µM: 11%
M14 [5]
  growth at 0.01 µM: 90%
NCI/ADR-RES
  growth at 0.1 µM: 88%
RXF 393 [6]
  growth at 100 µM: -41%
HCT-15
  growth at 100 µM: 19%
UACC-257
  growth at 100 µM: 25%
MDA-MB-468
  growth at 0.1 µM: 75%
MDA-MB-231 [7]
  growth at 0.01 µM: 97%
HOP-62
  GI50: 445 nM
  LC50: > 100000 nM
  TGI: ≥ 100000 nM
MDA-MB-435
  GI50: 46.4 nM
  TGI: 225 nM
MDA-MB-435; read-out: LC50 (the source's name)
  CC50: > 100000 nM
NCI-H226 [8]
  growth at 0.1 µM: 86%

## Cc1ccc(NC(=O)c2sc3nc4c(cc3c2N)C(=O)CCC4)cc1C
OVCAR-5
  growth at 0.01 µM: 89%
NCI-H460
  GI50: 374 nM
  LC50: > 100000 nM
  TGI: ≥ 100000 nM
RXF 393 [1]
  growth at 0.1 µM: 82%
MCF7
  growth at 100 µM: 8%
SF-268
  growth at 0.1 µM: 94%
MDA-MB-231 [2]
  growth at 0.1 µM: 95%
SK-MEL-5
  GI50: 376 nM
  LC50: ≥ 100000 nM
  TGI: 16400 nM
OVCAR-4
  GI50: 20.1 nM
  TGI: > 100000 nM
  CC50: > 100000 nM
M14 [3]
  GI50: 366 nM
  LC50 (concentration killing 50% of cells): > 100000 nM
  TGI: > 100000 nM
CAKI-1
  growth at 100 µM: 22%
NCI-H522
  growth at 0.1 µM: 82%
SR
  growth at 100 µM: -14%
RPMI-8226
  growth at 100 µM: -9%
K562
  GI50: 468 nM
  LC50 (concentration killing 50% of cells): > 100000 nM
  TGI: 35000 nM
NCI-H226 [4]
  growth at 1 µM: 68%
HCT-116
  growth at 1 µM: 33%
ACHN
  growth at 1 µM: 46%
T47D
  growth at 1 µM: 23%
SNB-19
  growth at 100 µM: 29%
M14 [5]
  growth at 0.01 µM: 96%
NCI/ADR-RES
  growth at 0.1 µM: 102%
RXF 393 [6]
  growth at 100 µM: 14%
HCT-15
  growth at 100 µM: 7%
UACC-257
  growth at 100 µM: 35%
MDA-MB-468
  growth at 0.1 µM: 83%
MDA-MB-231 [7]
  growth at 0.01 µM: 98%
HOP-62
  GI50: 605 nM
  LC50: > 100000 nM
  TGI: > 100000 nM
MDA-MB-435
  GI50: 121 nM
  TGI: 322 nM
NCI-H226 [8]
  growth at 0.1 µM: 88%
